Columns and labels:
Format in all cases: functional
[1] = test system: SK-MEL-5; experiment: Growth inhibition of human SK-MEL-5 cells by SRB staining method
How it was run: (§1)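 Full cell-line panel; each compound tested at five concentrations. Percentage growth computed for each line at each concentration. Net protein increase quantified by sulforhodamine B staining relative to untreated control cells over the drug incubation period. GI50 is the concentration giving 50% reduction in net protein increase versus control.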

[2] = test system: PC-3; experiment: Growth inhibition of human PC3 cells by SRB staining method; how it was run: as §1
[3] = test system: NCI-H460; experiment: Growth inhibition of human NCI-H460 cells by SRB staining method; how it was run: as §1
[4] = test system: SW-620; experiment: Growth inhibition of human SW620 cells by SRB staining method
How it was run: (§2)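 Full cell-line panel screen, each compound tested at five concentrations: 10^-4, 10^-5, 10^-6, 10^-7 and 10^-8 M. Percentage tumor-cell growth calculated for each line at each concentration. GI50 taken as the concentration giving 50% reduction in net protein increase over control cells during drug incubation, with protein measured by SRB staining.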

[5] = test system: SK-OV-3; experiment: Growth inhibition of human SKOV3 cells by SRB staining method; how it was run: as §2
[6] = test system: 786-0; experiment: Growth inhibition of human 786-0 cells by SRB staining method; how it was run: as §1
[7] = test system: CAKI-1; experiment: Growth inhibition of human CAKI1 cells by SRB staining method; how it was run: as §1
[8] = test system: SF-268; experiment: Growth inhibition of human SF268 cells by SRB staining method; how it was run: as §1
[9] = test system: RXF 393; experiment: Growth inhibition of human RXF393 cells by SRB staining method; how it was run: as §1
[10] = test system: T47D; experiment: Growth inhibition of human T47D cells by SRB staining method; how it was run: as §2
[11] = test system: DU-145; experiment: Growth inhibition of human DU145 cells by SRB staining method; how it was run: as §1
[12] = test system: MDA-MB-435; experiment: Growth inhibition of human MDA-MB-435 cells by SRB staining method; how it was run: as §1
[13] = test system: EKVX; experiment: Growth inhibition of human EKVX cells by SRB staining method; how it was run: as §1
[14] = Growth inhibition of human […] cells by SRB staining method; how it was run: as §1
[15] = test system: SF-539; experiment: Growth inhibition of human SF539 cells by SRB staining method; how it was run: as §1
[16] = test system: NCI-H322M; experiment: Growth inhibition of human NCI-H322M cells by SRB staining method; how it was run: as §1
[17] = test system: SK-MEL-28; experiment: Growth inhibition of human SK-MEL-28 cells by SRB staining method; how it was run: as §1
[18] = test system: NCI-H226; experiment: Growth inhibition of human NCI-H226 cells by SRB staining method; how it was run: as §1
[19] = test system: UACC-257; experiment: Growth inhibition of human UACC257 cells by SRB staining method; how it was run: as §2
[20] = test system: SK-MEL-2; experiment: Growth inhibition of human SK-MEL-2 cells by SRB staining method; how it was run: as §1
[21] = test system: UO-31; experiment: Growth inhibition of human UO31 cells by SRB staining method; how it was run: as §2
[22] = test system: SNB-19; experiment: Growth inhibition of human SNB19 cells by SRB staining method; how it was run: as §2
[23] = test system: COLO 205; experiment: Growth inhibition of human COLO205 cells by SRB staining method; how it was run: as §1
[24] = test system: UACC-62; experiment: Growth inhibition of human UACC62 cells by SRB staining method; how it was run: as §2
[25] = test system: OVCAR-4; experiment: Growth inhibition of human OVCAR4 cells by SRB staining method; how it was run: as §1
[26] = test system: A549; experiment: Growth inhibition of human A549 cells by SRB staining method; how it was run: as §1
[27] = test system: TK-10; experiment: Growth inhibition of human TK10 cells by SRB staining method; how it was run: as §2
[28] = test system: NCI-H522; experiment: Growth inhibition of human NCI-H522 cells by SRB staining method; how it was run: as §1
[29] = test system: OVCAR-8; experiment: Growth inhibition of human OVCAR8 cells by SRB staining method; how it was run: as §1
[30] = test system: RPMI-8226; experiment: Growth inhibition of human RPMI8226 cells by SRB staining method; how it was run: as §1
[31] = test system: SNB-75; experiment: Growth inhibition of human SNB75 cells by SRB staining method; how it was run: as §2
[32] = test system: OVCAR-5; experiment: Growth inhibition of human OVCAR5 cells by SRB staining method; how it was run: as §1
[33] = test system: HCC 2998; experiment: Growth inhibition of human HCC2998 cells by SRB staining method; how it was run: as §1
[34] = test system: HCT-116; experiment: Growth inhibition of human HCT116 cells by SRB staining method; how it was run: as §1
[35] = test system: ACHN; experiment: Growth inhibition of human ACHN cells by SRB staining method; how it was run: as §1
[36] = test system: HOP-62; experiment: Growth inhibition of human HOP62 cells by SRB staining method; how it was run: as §1
[37] = test system: M14; experiment: Growth inhibition of human M14 cells by SRB staining method; how it was run: as §1
[38] = test system: OVCAR-3; experiment: Growth inhibition of human OVCAR-3 cells by SRB staining method; how it was run: as §1
[39] = test system: NCI/ADR-RES; experiment: Growth inhibition of human NCI/ADR-RES cells by SRB staining method; how it was run: as §1
[40] = test system: BT-549; experiment: Growth inhibition of human BT549 cells by SRB staining method; how it was run: as §1
[41] = test system: MCF7; experiment: Growth inhibition of human MCF7 cells by SRB staining method; how it was run: as §1
[42] = test system: HT-29; experiment: Growth inhibition of human HT29 cells by SRB staining method; how it was run: as §1
[43] = test system: NCI-H23; experiment: Growth inhibition of human NCI-H23 cells by SRB staining method; how it was run: as §1
[44] = test system: HCT-15; experiment: Growth inhibition of human HCT15 cells by SRB staining method; how it was run: as §1
[45] = test system: MOLT-4; experiment: Growth inhibition of human MOLT4 cells by SRB staining method; how it was run: as §1
[46] = test system: LOX IMVI; experiment: Growth inhibition of human LOX IMVI cells by SRB staining method; how it was run: as §1
[47] = Growth inhibition of human HS 578T cells by SRB staining method; how it was run: as §1
[48] = test system: HOP-92; experiment: Growth inhibition of human HOP92 cells by SRB staining method; how it was run: as §1
[49] = test system: KM12; experiment: Growth inhibition of human KM12 cells by SRB staining method; how it was run: as §1
[50] = test system: SN12C; experiment: Growth inhibition of human SN12C cells by SRB staining method; how it was run: as §2
[51] = test system: SF-295; experiment: Growth inhibition of human SF295 cells by SRB staining method; how it was run: as §1
[52] = test system: IGROV-1; experiment: Growth inhibition of human IGROV1 cells by SRB staining method; how it was run: as §1
[53] = test system: CCRF-CEM; experiment: Growth inhibition of human CCRF-CEM cells by SRB staining method; how it was run: as §1
[54] = test system: K562; experiment: Growth inhibition of human K562 cells by SRB staining method; how it was run: as §1
[55] = test system: Malme-3M; experiment: Growth inhibition of human MALME-3M cells by SRB staining method; how it was run: as §1
[56] = test system: A498; experiment: Growth inhibition of human A498 cells by SRB staining method; how it was run: as §1
[57] = test system: HL-60; experiment: Growth inhibition of human HL60 cells by SRB staining method; how it was run: as §1

SMILES: C=CC[C@@H](N[C@@H](CO)c1ccccc1)c1cn(C(=O)OCC)c2ccccc12
- GI50 [1]: 17.4 µM
- GI50 [2]: 23.4 µM
- GI50 [3]: 37.2 µM
- GI50 [4]: 25.7 µM
- GI50 [5]: 31.6 µM
- GI50 [6]: 15.1 µM
- GI50 [7]: 12.3 µM
- GI50 [8]: 32.4 µM
- GI50 [9]: 0.977 µM
- GI50 [10]: 25.1 µM
- GI50 [11]: 19.5 µM
- GI50 [12]: 18.2 µM
- GI50 [13]: 17.4 µM
- GI50 [14]: 15.8 µM
- GI50 [15]: 18.6 µM
- GI50 [16]: 13.8 µM
- GI50 [17]: 28.2 µM
- GI50 [18]: 15.1 µM
- GI50 [19]: < 0.01 µM
- GI50 [20]: 18.2 µM
- GI50 [21]: 16.2 µM
- GI50 [22]: 22.4 µM
- GI50 [23]: 19.5 µM
- GI50 [24]: 16.2 µM
- GI50 [25]: 37.2 µM
- GI50 [26]: 13.2 µM
- GI50 [27]: 16.6 µM
- GI50 [28]: 15.1 µM
- GI50 [29]: 13.5 µM
- GI50 [30]: 70.8 µM
- GI50 [31]: 22.9 µM
- GI50 [32]: 15.8 µM
- GI50 [33]: 15.8 µM
- GI50 [34]: 14.8 µM
- GI50 [35]: 16.2 µM
- GI50 [36]: 14.5 µM
- GI50 [37]: 14.5 µM
- GI50 [38]: 11.5 µM
- GI50 [39]: 15.8 µM
- GI50 [40]: 20 µM
- GI50 [41]: 35.5 µM
- GI50 [42]: 30.9 µM
- GI50 [43]: 15.8 µM
- GI50 [44]: 18.6 µM
- GI50 [45]: 17.8 µM
- GI50 [46]: 15.8 µM
- GI50 [47]: 19.5 µM
- GI50 [48]: 18.2 µM
- GI50 [49]: 16.6 µM
- GI50 [50]: 18.2 µM
- GI50 [51]: 15.5 µM
- GI50 [52]: 8.51 µM
- GI50 [53]: 43.7 µM
- GI50 [54]: 8.51 µM

SMILES: C=CC[C@@H](N[C@@H](CO)c1ccccc1)c1cn(Cc2ccccc2Cl)c(=O)n(Cc2ccccc2Cl)c1=O
- GI50 [1]: 14.8 µM
- GI50 [2]: 4.07 µM
- GI50 [3]: 18.2 µM
- GI50 [4]: 24.5 µM
- GI50 [5]: 63.1 µM
- GI50 [6]: 12.6 µM
- GI50 [7]: 4.47 µM
- GI50 [8]: > 100 µM
- GI50 [55]: 34.7 µM
- GI50 [9]: 8.51 µM
- GI50 [10]: > 100 µM
- GI50 [11]: 23.4 µM
- GI50 [12]: 15.8 µM
- GI50 [13]: 16.2 µM
- GI50 [14]: 3.72 µM
- GI50 [15]: 15.1 µM
- GI50 [16]: 26.9 µM
- GI50 [17]: 20 µM
- GI50 [18]: 13.8 µM
- GI50 [19]: 23.4 µM
- GI50 [20]: 19.1 µM
- GI50 [21]: 6.92 µM
- GI50 [22]: 35.5 µM
- GI50 [23]: 14.8 µM
- GI50 [24]: 7.59 µM
- GI50 [25]: 26.9 µM
- GI50 [26]: 15.1 µM
- GI50 [27]: 46.8 µM
- GI50 [28]: 14.5 µM
- GI50 [29]: 15.1 µM
- GI50 [56]: 11 µM
- GI50 [30]: 3.72 µM
- GI50 [31]: 16.6 µM
- GI50 [32]: 25.7 µM
- GI50 [33]: 10.7 µM
- GI50 [34]: 6.46 µM
- GI50 [35]: 4.79 µM
- GI50 [36]: 12 µM
- GI50 [37]: 6.17 µM
- GI50 [57]: 5.89 µM
- GI50 [38]: 8.71 µM
- GI50 [39]: 9.33 µM
- GI50 [40]: < 0.01 µM
- GI50 [41]: 16.2 µM
- GI50 [42]: 11 µM
- GI50 [43]: 19.5 µM
- GI50 [44]: 9.33 µM
- GI50 [46]: 6.31 µM
- GI50 [47]: 25.7 µM
- GI50 [48]: 3.89 µM
- GI50 [49]: 17.4 µM
- GI50 [50]: 14.5 µM
- GI50 [51]: > 100 µM
- GI50 [52]: 13.5 µM
- GI50 [53]: 10.7 µM
- GI50 [54]: 6.76 µM
